Measured values published in ChEMBL document CHEMBL3588757, “Structure-based design, synthesis and biological testing of piperazine-linked bis-epipodophyllotoxin etoposide analogs” (Bioorg Med Chem, 2015).

Experiments:
Assay type in all cases: functional
HCT-116 [1] = assay: Cytotoxicity against human HCT116 cells assessed as cell growth at 50 uM by SRB assay; details: read-out: Activity
Procedure, shortened: (§1)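 Measured in the NCI-60 human tumour cell line panel using five-dose testing. Growth was recorded at each dose for each cell line, and a GI50 was derived for each line.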

HCT-15 = assay: Cytotoxicity against human HCT15 cells assessed as cell growth at 5 uM by SRB assay; details: read-out: Activity; procedure, shortened: as §1
OVCAR-3 = assay: Cytotoxicity against human OVCAR3 cells assessed as cell growth at 50 uM by SRB assay; details: read-out: Activity
T47D = assay: Cytotoxicity against human T47D cells assessed as cell growth at 0.005 uM by SRB assay; details: read-out: Activity
RXF 393 = assay: Cytotoxicity against human RXF393 cells assessed as cell growth at 5 uM by SRB assay; details: read-out: Activity
[2] = Cytotoxicity against human NCI-ADR-RES cells assessed as cell growth at 0.5 uM by SRB assay; details: read-out: Activity
ACHN [3] = assay: Cytotoxicity against human ACHN cells assessed as cell growth at 5 uM by SRB assay; details: read-out: Activity
K562 = assay: Relative resistance, ratio of IC50 for etoposide-resistant human K/VP.5 cells to IC50 for human K562 cells
ACHN [4] = assay: Cytotoxicity against human ACHN cells by SRB assay
A498 = assay: Cytotoxicity against human A498 cells assessed as cell growth at 0.005 uM by SRB assay; details: read-out: Activity
CCRF-CEM [5] = assay: Cytotoxicity against human CCRF-CEM cells assessed as cell growth at 0.5 uM by SRB assay; details: read-out: Activity
HOP-62 = assay: Cytotoxicity against human HOP62 cells by SRB assay; procedure, shortened: as §1
HCT-116 [6] = assay: Cytotoxicity against human HCT116 cells assessed as cell growth at 5 uM by SRB assay; details: read-out: Activity; procedure, shortened: as §1
MDA-MB-231 [7] = assay: Cytotoxicity against human MDA-MB-231/ATCC cells assessed as cell growth at 0.5 uM by SRB assay; details: read-out: Activity
U-251 = assay: Cytotoxicity against human U251 cells assessed as cell growth at 0.5 uM by SRB assay; details: read-out: Activity
HL-60(TB) [8] = assay: Cytotoxicity against human HL-60(TB) cells assessed as cell growth at 50 uM by SRB assay; details: read-out: Activity; procedure, shortened: as §1
A549 = assay: Cytotoxicity against human A549/ATCC cells assessed as cell growth at 0.5 uM by SRB assay; details: read-out: Activity
HCT-116 [9] = assay: Cytotoxicity against human HCT116 cells assessed as cell growth at 0.05 uM by SRB assay; details: read-out: Activity; procedure, shortened: as §1
SK-MEL-2 [10] = assay: Cytotoxicity against human SK-MEL-2 cells assessed as cell growth at 0.5 uM by SRB assay; details: read-out: Activity
CCRF-CEM [11] = assay: Cytotoxicity against human CCRF-CEM cells assessed as cell growth at 0.05 uM by SRB assay; details: read-out: Activity
NCI-H23 [12] = assay: Cytotoxicity against human NCI-H23 cells assessed as cell growth at 0.5 uM by SRB assay; details: read-out: Activity
SF-539 = assay: Cytotoxicity against human SF539 cells assessed as cell growth at 0.05 uM by SRB assay; details: read-out: Activity
MDA-MB-231 [13] = assay: Cytotoxicity against human MDA-MB-231/ATCC cells by SRB assay
Procedure, shortened: (§2)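 NCI-60 panel screen; 5-dose testing giving GI50 per cell line, plus a single 10 µM one-dose test. Method details not given beyond the NCI screen.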

PC-3 = assay: Cytotoxicity against human PC3 cells assessed as cell growth at 0.5 uM by SRB assay; details: read-out: Activity
BT-549 = assay: Cytotoxicity against human BT549 cells assessed as cell growth at 0.05 uM by SRB assay; details: read-out: Activity
ACHN [14] = assay: Cytotoxicity against human ACHN cells assessed as cell growth at 50 uM by SRB assay; details: read-out: Activity
CCRF-CEM [15] = assay: Cytotoxicity against human CCRF-CEM cells assessed as cell growth at 5 uM by SRB assay; details: read-out: Activity
COLO 205 = assay: Cytotoxicity against human COLO205 cells by SRB assay
CAKI-1 = assay: Cytotoxicity against human Caki1 cells by SRB assay
SK-MEL-2 [16] = assay: Cytotoxicity against human SK-MEL-2 cells assessed as cell growth at 0.005 uM by SRB assay; details: read-out: Activity
SK-MEL-28 = assay: Cytotoxicity against human SK-MEL-28 cells by SRB assay; procedure, shortened: as §2
MDA-MB-435 [17] = assay: Cytotoxicity against human MDA-MB-435 cells by SRB assay; procedure, shortened: as §2
HL-60(TB) [18] = assay: Cytotoxicity against human HL-60(TB) cells assessed as cell growth at 0.05 uM by SRB assay; details: read-out: Activity; procedure, shortened: as §1
UO-31 = assay: Cytotoxicity against human UO31 cells assessed as cell growth at 5 uM by SRB assay; details: read-out: Activity
OVCAR-5 = assay: Cytotoxicity against human OVCAR5 cells assessed as cell growth at 0.05 uM by SRB assay; details: read-out: Activity
MDA-MB-435 [19] = assay: Cytotoxicity against human MDA-MB-435 cells assessed as cell growth at 0.5 uM by SRB assay; details: read-out: Activity
SR = assay: Cytotoxicity against human SR cells assessed as cell growth at 0.005 uM by SRB assay; details: read-out: Activity
SW-620 = assay: Cytotoxicity against human SW620 cells by SRB assay; procedure, shortened: as §2
NCI-H23 [20] = assay: Cytotoxicity against human NCI-H23 cells assessed as cell growth at 5 uM by SRB assay; details: read-out: Activity
MDA-MB-435 [21] = assay: Cytotoxicity against human MDA-MB-435 cells assessed as cell growth at 50 uM by SRB assay; details: read-out: Activity
HCC 2998 = assay: Cytotoxicity against human HCC2998 cells by SRB assay; procedure, shortened: as §1
[22] = read-out: LC50 (the source's name)
[23] = read-out: pLC50 (the source's name) (converted)

COc1cc([C@@H]2c3cc4c(cc3[C@@H](NC(=O)CN3CCN(CCCCCCN5CCN(CC(=O)N[C@@H]6c7cc8c(cc7[C@@H](c7cc(OC)c(O)c(OC)c7)[C@H]7C(=O)OC[C@@H]76)OCO8)CC5)CC3)[C@H]3COC(=O)[C@H]23)OCO4)cc(OC)c1O
growth at 50 µM (HCT-116 [1]): 2% | growth at 5 µM (HCT-15): 82% | growth at 50 µM (OVCAR-3): 11% | growth at 0.005 µM (T47D): 97% | growth at 5 µM (RXF 393): 66% | growth at 0.5 µM [2]: 106% | growth at 5 µM (ACHN [3]): 73% | Ratio IC50 (K562): 21.5 | GI50 (ACHN [4]; read-out: GI50): 22.3 µM | CC50 (ACHN [4]; [22]): > 50 µM | TGI (ACHN [4]; read-out: TGI): > 50 µM | GI50 (ACHN [4]; read-out: pGI50 (converted)): 22.4 µM | CC50 (ACHN [4]; [23]): > 50.1 µM | TGI (ACHN [4]; read-out: pTGI (converted)): > 50.1 µM | growth at 0.005 µM (A498): 82% | growth at 0.5 µM (CCRF-CEM [5]): 31% | GI50 (HOP-62; read-out: GI50): 3.6 µM | CC50 (HOP-62; [22]): > 50 µM | TGI (HOP-62; read-out: TGI): 22.8 µM | GI50 (HOP-62; read-out: pGI50 (converted)): 3.63 µM | CC50 (HOP-62; [23]): > 50.1 µM | TGI (HOP-62; read-out: pTGI (converted)): 22.9 µM | growth at 5 µM (HCT-116 [6]): 40% | growth at 0.5 µM (MDA-MB-231 [7]): 97% | growth at 0.5 µM (U-251): 76% | growth at 50 µM (HL-60(TB) [8]): -1% | growth at 0.5 µM (A549): 56% | growth at 0.05 µM (HCT-116 [9]): 98% | growth at 0.5 µM (SK-MEL-2 [10]): 105% | growth at 0.05 µM (CCRF-CEM [11]): 95% | growth at 0.5 µM (NCI-H23 [12]): 95% | growth at 0.05 µM (SF-539): 96% | GI50 (MDA-MB-231 [13]; read-out: GI50): 13.6 µM | CC50 (MDA-MB-231 [13]; [22]): > 50 µM | TGI (MDA-MB-231 [13]; read-out: TGI): > 50 µM | GI50 (MDA-MB-231 [13]; read-out: pGI50 (converted)): 13.5 µM | CC50 (MDA-MB-231 [13]; [23]): > 50.1 µM | TGI (MDA-MB-231 [13]; read-out: pTGI (converted)): > 50.1 µM | growth at 0.5 µM (PC-3): 80% | growth at 0.05 µM (BT-549): 87% | growth at 50 µM (ACHN [14]): 37% | growth at 5 µM (CCRF-CEM [15]): 7% | GI50 (COLO 205; read-out: GI50): 5.79 µM | CC50 (COLO 205; [22]): > 50 µM | TGI (COLO 205; read-out: TGI): 44.7 µM | GI50 (COLO 205; read-out: pGI50 (converted)): 5.75 µM | CC50 (COLO 205; [23]): > 50.1 µM | TGI (COLO 205; read-out: pTGI (converted)): 44.7 µM | GI50 (CAKI-1; read-out: GI50): > 50 µM | CC50 (CAKI-1; [22]): > 50 µM | TGI (CAKI-1; read-out: TGI): > 50 µM | GI50 (CAKI-1; read-out: pGI50 (converted)): > 50.1 µM | CC50 (CAKI-1; [23]): > 50.1 µM | TGI (CAKI-1; read-out: pTGI (converted)): > 50.1 µM | growth at 0.005 µM (SK-MEL-2 [16]): 102% | GI50 (SK-MEL-28; read-out: GI50): 6.52 µM | CC50 (SK-MEL-28; [22]): > 50 µM | TGI (SK-MEL-28; read-out: TGI): > 50 µM | GI50 (SK-MEL-28; read-out: pGI50 (converted)): 6.46 µM | CC50 (SK-MEL-28; [23]): > 50.1 µM | TGI (SK-MEL-28; read-out: pTGI (converted)): > 50.1 µM | GI50 (MDA-MB-435 [17]; read-out: GI50): 7.52 µM | CC50 (MDA-MB-435 [17]; [22]): > 50 µM | TGI (MDA-MB-435 [17]; read-out: TGI): > 50 µM | GI50 (MDA-MB-435 [17]; read-out: pGI50 (converted)): 7.59 µM | CC50 (MDA-MB-435 [17]; [23]): > 50.1 µM | TGI (MDA-MB-435 [17]; read-out: pTGI (converted)): > 50.1 µM | growth at 0.05 µM (HL-60(TB) [18]): 114% | growth at 5 µM (UO-31): 89% | growth at 0.05 µM (OVCAR-5): 89% | growth at 0.5 µM (MDA-MB-435 [19]): 84% | growth at 0.005 µM (SR): 90% | GI50 (SW-620; read-out: GI50): 1.6 µM | CC50 (SW-620; [22]): > 50 µM | TGI (SW-620; read-out: TGI): > 50 µM | GI50 (SW-620; read-out: pGI50 (converted)): 1.58 µM | CC50 (SW-620; [23]): > 50.1 µM | TGI (SW-620; read-out: pTGI (converted)): > 50.1 µM | growth at 5 µM (NCI-H23 [20]): 44% | growth at 50 µM (MDA-MB-435 [21]): 17% | GI50 (HCC 2998; read-out: GI50): 9.47 µM | CC50 (HCC 2998; [22]): > 50 µM | TGI (HCC 2998; read-out: TGI): 38.3 µM | GI50 (HCC 2998; read-out: pGI50 (converted)): 9.55 µM | CC50 (HCC 2998; [23]): > 50.1 µM | TGI (HCC 2998; read-out: pTGI (converted)): 38 µM
